# Tests used:
# [1] = tested on: Human primary kidney fibroblasts (HPKF); assay: Kidney fibroblast fibrosis assay; format: cell-based
# How it was run: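 Primary human kidney fibroblasts were grown on collagen I-coated plates at 37°C in 5% CO2 and serum-starved overnight. They were then given various concentrations of test compound for 24 h. In TGF-β arms, compound was added 1 h before recombinant human TGF-β1 (5 ng/mL final, 24 h). Marker mRNA was measured by RNA extraction, reverse transcription and real-time PCR.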
# human podocytes = assay: Podocyte cell viability; format: cell-based; conditions: 48 h treatment, unpublished data
# [2] = tested on: postmenopausal women with osteoporosis; conditions: cited from earlier work
# [3] = Body weight, food and water intake in ZSF1 rats; format: in vivo, rat; conditions: data not shown
# How it was run: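 Male obese ZSF1 rats received the test compound in a medicated chow diet from 16 weeks of age for 28 weeks. Before each collection they were acclimated for at least 3 days to single housing in metabolic cages. Body weight and food and water consumption were recorded at every urine and blood collection, at weeks −2, 1, 2, 4, 6, 8, 12, 16, 21, 24 and 28.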
# obese ZSF1 rats [4] = assay: Kidney collagen I and III protein by immunohistochemistry in ZSF1 rats; format: in vivo, rat; conditions: 400 mg/kg/day, versus obese vehicle
# How it was run: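 Kidneys were taken at study end, formalin-fixed and paraffin-embedded, then deparaffinized and rehydrated. Sections were stained with rabbit polyclonal anti-collagen I (2 ug/mL) or anti-collagen III (3 ug/mL), developed with an HRP-polymer kit and counterstained with hematoxylin. Whole slides were scanned at 20x, and positive stain area was quantified by a colour-deconvolution algorithm. Dosing was in diet for 28 weeks.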
# obese ZSF1 rats [5] = assay: Kidney histology in ZSF1 rats; format: in vivo, rat
# How it was run: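 At study end, both kidneys were formalin-fixed, paraffin-embedded and stained with H&E, PAS and Masson's trichrome for light microscopy. Tubular, interstitial, vascular and glomerular changes were graded 0–5 (normal to severe). Collagen deposition was graded 0–5 by blue-stained area size and intensity. Group sizes were n = 8 lean and n = 12 per obese group, with 28 weeks of diet dosing.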
# [6] = tested on: osteoplastic bone resorption; conditions: ref Hutchinson et al. 2003; cited from earlier work
# obese ZSF1 rats [7] = assay: Kidney fibrosis marker gene expression by RT-PCR in ZSF1 rats; format: in vivo, rat; conditions: dose not given
# How it was run: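 Kidney cortex was snap-frozen, homogenized in TRIzol and column-purified for RNA. A 2 µg RNA sample was reverse-transcribed, and rat TaqMan probes were used for qPCR. Ct values were normalized to the geomean of POLR2A and B2M and quantified by the 2^-ΔΔCT method relative to the obese vehicle group. Treatment was in diet for 28 weeks (n = 12 per obese group).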
# αvβx integrins = assay: Thermal shift assay, αvβx integrins; format: binding; conditions: Fig. S1B
# How it was run: (§1)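 Differential scanning fluorimetry was run on a real-time PCR instrument. Recombinant integrins (the α1β1–αIIbβ3 panel was recombinant human) were reconstituted in assay buffer with Sypro orange, and test compound was added at 20 µM. ΔTm was calculated against a DMSO control. Runs were in triplicate across three independent experiments.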
# [8] = tested on: α1β1, α2β1, α3β1, α4β1, α6β1, α9β1, α10β1, α11β1, and αIIbβ3 integrins; assay: Thermal shift assay; format: binding, Human; conditions: Twenty μM MK‐0429
# How it was run: as §1
# platelet aggregation = conditions: ref Hutchinson et al. 2003; cited from earlier work
# αvβ3 = αvβ3 (Homo sapiens, UniProt P05106+P06756); conditions: ref Hutchinson et al. 2003; cited from earlier work
# αvβ3, sequence (P06756 31-992 limits assumed): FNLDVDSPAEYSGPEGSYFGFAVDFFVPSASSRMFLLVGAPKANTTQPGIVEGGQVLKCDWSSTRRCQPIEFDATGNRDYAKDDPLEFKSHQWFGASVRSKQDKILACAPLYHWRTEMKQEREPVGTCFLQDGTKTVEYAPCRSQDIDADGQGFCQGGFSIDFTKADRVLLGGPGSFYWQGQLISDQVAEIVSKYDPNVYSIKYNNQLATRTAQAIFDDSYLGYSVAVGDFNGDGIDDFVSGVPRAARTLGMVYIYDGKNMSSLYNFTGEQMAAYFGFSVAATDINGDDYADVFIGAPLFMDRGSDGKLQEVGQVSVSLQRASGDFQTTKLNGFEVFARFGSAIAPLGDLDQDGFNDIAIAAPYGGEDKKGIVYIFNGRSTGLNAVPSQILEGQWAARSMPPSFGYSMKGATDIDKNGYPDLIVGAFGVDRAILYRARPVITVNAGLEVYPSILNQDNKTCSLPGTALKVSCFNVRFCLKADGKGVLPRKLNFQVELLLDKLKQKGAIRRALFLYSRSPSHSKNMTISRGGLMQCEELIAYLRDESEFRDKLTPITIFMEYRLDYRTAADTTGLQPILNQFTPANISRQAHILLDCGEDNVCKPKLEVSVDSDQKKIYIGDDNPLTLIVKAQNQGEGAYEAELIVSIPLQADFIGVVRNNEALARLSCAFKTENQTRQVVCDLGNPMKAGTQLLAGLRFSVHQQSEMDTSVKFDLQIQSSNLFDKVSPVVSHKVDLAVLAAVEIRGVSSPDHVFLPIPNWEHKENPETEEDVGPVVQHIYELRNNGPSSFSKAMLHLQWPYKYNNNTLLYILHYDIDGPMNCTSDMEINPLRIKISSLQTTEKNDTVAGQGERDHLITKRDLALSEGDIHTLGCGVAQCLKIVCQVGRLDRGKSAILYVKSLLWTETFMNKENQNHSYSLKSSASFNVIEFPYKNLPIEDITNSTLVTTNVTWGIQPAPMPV
# αvβ3, sequence (P05106 27-718 limits assumed): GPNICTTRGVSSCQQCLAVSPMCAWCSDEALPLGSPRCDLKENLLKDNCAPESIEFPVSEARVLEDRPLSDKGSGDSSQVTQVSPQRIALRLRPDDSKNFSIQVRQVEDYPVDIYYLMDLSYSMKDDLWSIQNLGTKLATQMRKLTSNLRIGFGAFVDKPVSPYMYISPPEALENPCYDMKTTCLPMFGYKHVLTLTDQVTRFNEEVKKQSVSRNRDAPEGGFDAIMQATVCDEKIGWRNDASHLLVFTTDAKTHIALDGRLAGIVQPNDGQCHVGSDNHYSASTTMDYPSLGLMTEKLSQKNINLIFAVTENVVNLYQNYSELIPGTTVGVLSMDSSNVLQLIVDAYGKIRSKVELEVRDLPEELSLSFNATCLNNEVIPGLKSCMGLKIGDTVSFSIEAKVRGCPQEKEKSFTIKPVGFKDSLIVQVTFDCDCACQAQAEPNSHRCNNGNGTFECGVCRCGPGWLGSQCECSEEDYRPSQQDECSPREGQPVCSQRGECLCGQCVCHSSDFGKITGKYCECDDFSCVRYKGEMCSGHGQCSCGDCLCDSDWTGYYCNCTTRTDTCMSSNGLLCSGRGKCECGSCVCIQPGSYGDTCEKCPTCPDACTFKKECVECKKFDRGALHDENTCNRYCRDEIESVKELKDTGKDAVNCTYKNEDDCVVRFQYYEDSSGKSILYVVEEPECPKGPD
# [9] = tested on: men with hormone‐refractory prostate cancer and bone metastases; conditions: ref Rosenthal et al. 2010; cited from earlier work
# obese ZSF1 rats [10] = assay: Renal function in obese ZSF1 rat diabetic nephropathy model; format: in vivo; conditions: for Urinary protein/creatinine ratio (UPCR): 28 weeks
# liver and lung fibrosis = conditions: ref Henderson et al. 2013; cited from earlier work
compound,measurement,setting,value
COc1ccc([C@H](CC(=O)O)N2CCN(CCCc3ccc4c(n3)NCCC4)C2=O)cn1 [MK‐0429],Expression of Collagen type I alpha‐1 chain (Col IA1),[1]; HPKF ± TGF‐β,partially inhibited
same,Expression of connective tissue growth factor (CTGF),[1]; HPKF ± TGF‐β,strongly suppressed
same,Expression of α‐smooth muscle actin (αSMA),[1]; HPKF ± TGF‐β,partially inhibited
same,IC50,"[1]; read-out: Inhibition of PAI‐1 gene expression IC50, HPKF, absence of TGF‐β, 24 h",56.5 nM
same,Effect on cell viability,human podocytes,without affecting cell viability
same,Bone mineral density at spine and hip (multiple endpoints),"[2]; phase II, postmenopausal women with osteoporosis, ref Murphy et al. 2005",improvement
same,Tolerability in Phase II trials,"[2]; ref Hutchinson et al. 2003, Coleman et al. 2004, Murphy et al. 2005, Rosenthal et al. 2010",well tolerated
same,Body weight,[3],no significant effects
same,Food intake,[3],no significant effects
same,Water intake,[3],no significant effects
same,"Decrease of Type I collagen positive stain (% of area), kidney IHC",obese ZSF1 rats [4],significantly decreased
same,"Decrease of Type III collagen positive stain (% of area), kidney IHC",obese ZSF1 rats [4],significantly decreased
same,Glomerular injury score,"obese ZSF1 rats [5]; 0–5 scale, data not shown",no significant effect
same,Tubular injury score,"obese ZSF1 rats [5]; 0–5 scale, data not shown",no significant effect
same,Osteoplastic bone resorption,[6],inhibits
same,"αSMA mRNA expression, kidney",obese ZSF1 rats [7],significantly decreased
same,Shift of melting temperatures of αvβx integrins,αvβx integrins,dramatic shift
same,Binding to other integrins (thermal shift assay),[8],does not bind and No
same,Activity in platelet aggregation assay,platelet aggregation,inactive
same,αvβ3 ligand binding,αvβ3,inhibits
same,Bone turnover,[9],significantly reduced
same,Urinary protein/creatinine ratio (UPCR),obese ZSF1 rats [10]; 400 mg/kg/day in diet,significantly later onset in its effects to reduce
"CCOC(=O)[C@H](CCc1ccccc1)N[C@@H](C)C(=O)N1CCC[C@H]1C(=O)O [Enalapril, enalapril]",Kidney fibrosis score (Masson's trichrome),"obese ZSF1 rats [5]; 10 mg/kg/day, 28 weeks, versus obese vehicle",significantly decreased
same,Urinary protein/creatinine ratio (UPCR),obese ZSF1 rats [10]; 10 mg/kg/day in diet,significantly decreased
same,Glomerular filtration rate (GFR),obese ZSF1 rats [10]; enalapril 10 mg/kg/day in diet,improvement
CC(C)(C)c1cc(Br)cc([C@H](CC(=O)O)NC(=O)CNC(=O)c2cc(O)cc(NC3=NCC(O)CN3)c2)c1 (some centres unmarked) [CWHM12],Liver and lung fibrosis,liver and lung fibrosis,attenuated

# Reference: PMC5625158 (Pharmacology Research & Perspectives, 2017)
